Assay results reported in ChEMBL document CHEMBL4406880, “Design, synthesis, and bioactivity of dihydropyrimidine derivatives as kinesin spindle protein inhibitors” (Bioorg Med Chem, 2019).

Tests used:
Assay type in all cases: functional
MDA-MB-468 = assay: Growth inhibition of human MDA-MB-468 cells assessed as growth percentage at 10 uM incubated for 48 hrs by sulforhodamine B assay relative to control; conditions: MDA-MB-468, 48 h, read-out: Activity
In short: (§1)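 NCI-60 one-dose screen. Cells in RPMI 1640 with 5% FBS and 2 mM L-glutamine, seeded at 5,000–40,000 cells/well according to doubling time, and preincubated overnight at 37 °C, 5% CO2. A time-zero plate was TCA-fixed at drug addition. Compound from DMSO stock, final 10 µM, 48 h; DMSO vehicle controls. Fixation with TCA, 10% final (16% for suspension cells). SRB stain, Tris solubilization, A515. Result given as % growth versus untreated cells.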

ACHN = assay: Growth inhibition of human ACHN cells assessed as growth percentage at 10 uM incubated for 48 hrs by sulforhodamine B assay relative to control; conditions: read-out: Activity
In short: (§2)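 NCI-60 one-dose screen: cells in RPMI 1640 with 5% FBS and 2 mM L-glutamine, plated at 5,000–40,000 cells/well and preincubated 24 h at 37 °C, 5% CO2. Compound is added from a DMSO stock to a final 10 µM and incubated 48 h. Cells are TCA-fixed and stained with sulforhodamine B, read at 515 nm. Output is % growth versus untreated control, with a time-zero plate.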

MDA-MB-435 = assay: Growth inhibition of human MDA-MB-435 cells assessed as growth percentage at 10 uM incubated for 48 hrs by sulforhodamine B assay relative to control; conditions: MDA-MB-435, 48 h, read-out: Activity; in short: as §1
NCI/ADR-RES = assay: Growth inhibition of human NCI/ADR-RES cells assessed as growth percentage at 10 uM incubated for 48 hrs by sulforhodamine B assay relative to control; conditions: read-out: Activity; in short: as §1
786-0 = assay: Growth inhibition of human 786-0 cells assessed as growth percentage at 10 uM incubated for 48 hrs by sulforhodamine B assay relative to control; conditions: 786-0, 48 h, read-out: Activity; in short: as §2
HCC 2998 = assay: Growth inhibition of human HCC2998 cells assessed as growth percentage at 10 uM incubated for 48 hrs by sulforhodamine B assay relative to control; conditions: HCC 2998, 48 h, read-out: Activity; in short: as §2
NCI-H23 = assay: Growth inhibition of human NCI-H23 cells assessed as growth percentage at 10 uM incubated for 48 hrs by sulforhodamine B assay relative to control; conditions: NCI-H23, 48 h, read-out: Activity; in short: as §1
SF-268 = assay: Growth inhibition of human SF268 cells assessed as growth percentage at 10 uM incubated for 48 hrs by sulforhodamine B assay relative to control; conditions: SF-268, 48 h, read-out: Activity
In short: (§3)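 NCI-60 single-dose screen. Cells were grown in RPMI 1640 with 5% FBS and 2 mM L-glutamine and plated at 5,000–40,000 cells/well. After an overnight preincubation at 37 °C in 5% CO2, compound was added at a final 10 µM from a DMSO stock, with DMSO/PBS controls. After 48 h, cells were TCA-fixed and stained with 0.4% SRB, and absorbance was read at 515 nm. Growth is given as a percentage of untreated control.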

T47D = assay: Growth inhibition of human T47D cells assessed as growth percentage at 10 uM incubated for 48 hrs by sulforhodamine B assay relative to control; conditions: read-out: Activity; in short: as §3
NCI-H460 = assay: Growth inhibition of human NCI-H460 cells assessed as growth percentage at 10 uM incubated for 48 hrs by sulforhodamine B assay relative to control; conditions: NCI-H460, 48 h, read-out: Activity; in short: as §1
MOLT-4 = assay: Growth inhibition of human MOLT4 cells assessed as growth percentage at 10 uM incubated for 48 hrs by sulforhodamine B assay relative to control; conditions: MOLT-4, 48 h, read-out: Activity; in short: as §1
PC-3 = assay: Growth inhibition of human PC3 cells assessed as growth percentage at 10 uM incubated for 48 hrs by sulforhodamine B assay relative to control; conditions: PC-3, 48 h, read-out: Activity; in short: as §3
UO-31 = assay: Growth inhibition of human UO31 cells assessed as growth percentage at 10 uM incubated for 48 hrs by sulforhodamine B assay relative to control; conditions: UO-31, 48 h, read-out: Activity; in short: as §3
COLO 205 = assay: Growth inhibition of human COLO205 cells assessed as growth percentage at 10 uM incubated for 48 hrs by sulforhodamine B assay relative to control; conditions: COLO 205, 48 h, read-out: Activity; in short: as §2
NCI-H322M = assay: Growth inhibition of human NCI-H322M cells assessed as growth percentage at 10 uM incubated for 48 hrs by sulforhodamine B assay relative to control; conditions: read-out: Activity; in short: as §1
SW-620 = assay: Growth inhibition of human SW620 cells assessed as growth percentage at 10 uM incubated for 48 hrs by sulforhodamine B assay relative to control; conditions: SW-620, 48 h, read-out: Activity; in short: as §3
TK-10 = assay: Growth inhibition of human TK10 cells assessed as growth percentage at 10 uM incubated for 48 hrs by sulforhodamine B assay relative to control; conditions: TK-10, 48 h, read-out: Activity; in short: as §3
IGROV-1 = assay: Growth inhibition of human IGROV1 cells assessed as growth percentage at 10 uM incubated for 48 hrs by sulforhodamine B assay relative to control; conditions: IGROV-1, 48 h, read-out: Activity; in short: as §1
OVCAR-8 = assay: Growth inhibition of human OVCAR8 cells assessed as growth percentage at 10 uM incubated for 48 hrs by sulforhodamine B assay relative to control; conditions: OVCAR-8, 48 h, read-out: Activity; in short: as §3
SK-OV-3 = assay: Growth inhibition of human SKOV3 cells assessed as growth percentage at 10 uM incubated for 48 hrs by sulforhodamine B assay relative to control; conditions: SK-OV-3, 48 h, read-out: Activity; in short: as §3
RXF 393 = assay: Growth inhibition of human RXF393 cells assessed as growth percentage at 10 uM incubated for 48 hrs by sulforhodamine B assay relative to control; conditions: RXF 393, 48 h, read-out: Activity; in short: as §3
SN12C = assay: Growth inhibition of human SN12C cells assessed as growth percentage at 10 uM incubated for 48 hrs by sulforhodamine B assay relative to control; conditions: read-out: Activity; in short: as §3
HOP-92 = assay: Growth inhibition of human HOP92 cells assessed as growth percentage at 10 uM incubated for 48 hrs by sulforhodamine B assay relative to control; conditions: HOP-92, 48 h, read-out: Activity; in short: as §1
SK-MEL-28 = assay: Growth inhibition of human SK-MEL-28 cells assessed as growth percentage at 10 uM incubated for 48 hrs by sulforhodamine B assay relative to control; conditions: SK-MEL-28, 48 h, read-out: Activity; in short: as §3
HT-29 = assay: Growth inhibition of human HT-29 cells assessed as growth percentage at 10 uM incubated for 48 hrs by sulforhodamine B assay relative to control; conditions: HT-29, 48 h, read-out: Activity; in short: as §1
Malme-3M = assay: Growth inhibition of human MALME-3M cells assessed as growth percentage at 10 uM incubated for 48 hrs by sulforhodamine B assay relative to control; conditions: read-out: Activity; in short: as §1

SMILES	growth at 10 µM (ACHN) [%]	growth at 10 µM (NCI/ADR-RES) [%]	growth at 10 µM (786-0) [%]	growth at 10 µM (HCC 2998) [%]	growth at 10 µM (NCI-H23) [%]	growth at 10 µM (SF-268) [%]	growth at 10 µM (T47D) [%]	growth at 10 µM (NCI-H460) [%]	growth at 10 µM (MOLT-4) [%]	growth at 10 µM (PC-3) [%]	growth at 10 µM (UO-31) [%]	growth at 10 µM (COLO 205) [%]	growth at 10 µM (NCI-H322M) [%]	growth at 10 µM (SW-620) [%]	growth at 10 µM (TK-10) [%]	growth at 10 µM (IGROV-1) [%]	growth at 10 µM (OVCAR-8) [%]	growth at 10 µM (SK-OV-3) [%]	growth at 10 µM (RXF 393) [%]	growth at 10 µM (SN12C) [%]	also measured
CC1=C(C(=O)OC(C)C)C(c2ccc3c(c2)OCO3)NC(=O)N1 (racemic)	103	105	102	116	98.8	104	101	110	108	101	84.9	124	113	109	98.8	101	100	105	113	92.3	growth at 10 µM (MDA-MB-468): 104%; growth at 10 µM (MDA-MB-435): 110%; growth at 10 µM (HOP-92): 111%; growth at 10 µM (SK-MEL-28): 108%; growth at 10 µM (HT-29): 103%; growth at 10 µM (Malme-3M): 99.6%
CC1=C(C(=O)OC(C)C)C(c2ccc3c(c2)OCO3)NC(=S)N1 (racemic)	99.3	101	104	115	99.2	103	91.4	110	110	86	84.5	123	108	107	98	99.9	102	105	106	105	growth at 10 µM (MDA-MB-468): 115%; growth at 10 µM (MDA-MB-435): 106%; growth at 10 µM (HOP-92): 96.6%; growth at 10 µM (SK-MEL-28): 106%; growth at 10 µM (HT-29): 103%; growth at 10 µM (Malme-3M): 95.9%
CC1=C(C(=O)OCC(C)C)C(c2ccc3c(c2)OCO3)NC(=O)N1 (racemic)	105	106	104	108	102	101	97.5	113	109	92.2	84.8	119	115	113	99.4	94.8	103	108	101	105	growth at 10 µM (MDA-MB-468): 100%; growth at 10 µM (MDA-MB-435): 109%; growth at 10 µM (HOP-92): 102%; growth at 10 µM (SK-MEL-28): 113%; growth at 10 µM (HT-29): 105%; growth at 10 µM (Malme-3M): 99.8%
COCCOC(=O)C1=C(C)NC(=S)NC1c1ccc2c(c1)OCO2 (racemic)	106	103	107	110	96.2	97.4	94.8	112	96.9	95.7	87.8	117	101	106	104	105	102	103	101	104	growth at 10 µM (MDA-MB-435): 104%; growth at 10 µM (HOP-92): 108%; growth at 10 µM (SK-MEL-28): 114%; growth at 10 µM (HT-29): 96.7%; growth at 10 µM (Malme-3M): 108%
CC1=C(C(=O)OCC(C)C)C(c2ccc3c(c2)OCO3)NC(=S)N1 (racemic)	98.5	96.7	104	112	99.5	97.8	81.9	110	89.1	84.4	89.4	123	117	115	101	97.9	102	106	100	106	growth at 10 µM (MDA-MB-468): 94.6%; growth at 10 µM (MDA-MB-435): 103%; growth at 10 µM (HOP-92): 103%; growth at 10 µM (SK-MEL-28): 119%; growth at 10 µM (HT-29): 106%; growth at 10 µM (Malme-3M): 105%
CC1=C(C(=O)OCc2ccccc2)C(c2ccc3c(c2)OCO3)n2c(nc3ccccc32)N1 (racemic)	36 to 38.4	20 to 23.2	31 to 43.1	50 to 56.4	49.3 to 56	26 to 59.6	31 to 40.9	6.62 to 8	37.1 to 41	35 to 41.1	28 to 51.1	37.2 to 43	47 to 55	17.6 to 19	64 to 65.6	36 to 41.4	39 to 46.7	27 to 41.7	30 to 53.2	47.6 to 51	growth at 10 µM (HOP-92): 32 to 78.5%; growth at 10 µM (SK-MEL-28): 52 to 61.8%; growth at 10 µM (HT-29): 7 to 14.4%; growth at 10 µM (Malme-3M): 26 to 39.7%
CC1=C(C(=O)OCc2ccccc2)C(c2ccc3c(c2)OCO3)NC(=S)N1 (racemic)	98.9	105	105	120	94.5	97.3	74	96.7	78.2	85.2	89.2	117	95.1	94.2	105	97.6	97.5	109	94.4	96.8	growth at 10 µM (MDA-MB-435): 93.6%; growth at 10 µM (HOP-92): 99%; growth at 10 µM (SK-MEL-28): 106%; growth at 10 µM (HT-29): 105%; growth at 10 µM (Malme-3M): 115%
